Compound activity from PubChem.
Sampled rows, rich in hits. Any-hit rate of the full collection: about 8.4%.
Cav32 inh: blocks human Cav3.2 T-type calcium channel | actives 4% (n = 100,000) | Cav3.2-expressing cells, Fluo-4 calcium fluorescence FDSS; stronger effect = lower value | AID 449739 | B-score at 10 µM | O95180;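 active means single-dose well whose peak fluorescence ratio is a statistical outlier from its plate by either plate-standardised score or position-corrected B-score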
Ecoli WT expand: growth inhibitors of E. coli BW25113 wild type. OD600 absorbance. growth inhibition, % at 100 µM. actives 0.15% (n = 98,000). AID 710;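 active means growth inhibition above about 50% at one test dose, limit read from the data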;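 further: growth measured after 20 h incubation at 37 °C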
Ecoli tolC: E. coli tolC mutant growth inhibition; E. coli BW25113 tolC mutant growth, OD615; growth inhibition, % at 10 µM (by protocol); actives 2.2% (n = 65,000); AID 573;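 active means growth inhibition at or above a cutoff equal to the mean over every tested compound plus 3 SD, cut at about 60% in these data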;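 further: growth measured after 20 h incubation at 37 °C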
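signal = optical density read at 615 nm | test system = E. coli ΔtolC::kan strain BW25113 | timing = 20 h compound exposure of bacteria at 37 °C | buffer or medium = LB medium plus 50 µg/mL kanamycin | compound dosing = 10 µM final, single dose | evaluation = % inhibition of E. coli growth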
PostGolgi yeast: growth inhibition of a yeast mutant, post-Golgi transport screen. post-Golgi transport phenotypic cell assay. inhibition, % at 10 µM. actives 0.9% (n = 98,000). AID 739;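 further: yeast cells grown in 1536-well plates; yeast grown about 18 h at 30C before absorbance read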
PostGolgi ctrl: inhibits growth of the yeast control strain. efflux-deficient yeast background strain, growth absorbance A615, 16 h. inhibition, % at 10 µM. actives 5% (n = 98,000)
* = called active by the depositor; / = no result given. Unless noted, no stated cut-off is given here; in the data, active means inhibition above about 30%; inactive means the rest.

SMILES | Cav32 inh | Ecoli WT expand | Ecoli tolC | PostGolgi yeast | PostGolgi ctrl
CCOc1cc(CNCc2ccncc2)cc(Br)c1OCc1ccc(F)cc1 | -1.63 | 1.0 | / | 15.8 | 24.6
CCOC(=O)C1=NN(c2ccccc2C)C2=NC(C)=C(C(=O)OC)C(c3cccs3)N12 (stereo not drawn) | -5.96* | / | / | / | /
Cc1ccc(N2CCN(C(=O)c3ccccc3NC(=O)/C=C\C(=O)O)CC2)cc1 | 0.142 | 7.0 | / | -6.9 | 5.7
COc1ccc(OC)c(N(CC(=O)Nc2ccc(NC(C)=O)cc2)S(C)(=O)=O)c1 | 0.529 | -2.0 | -16.4 | 5.2 | 30.6*
COc1ccc(C(=O)Nc2oc(-c3ccccc3)c(-c3ccccc3)c2C#N)cc1 | -6.99* | -17.0 | / | -17.1 | 22.0
Cc1ccc(-n2nc(C)cc2NC(=O)c2ccc(C)s2)cc1 | -0.0398 | 2.0 | / | -2.7 | -2.1
O=C(CSc1nnc(-c2ccc(Cl)cc2)n1Cc1ccco1)NCc1ccc2c(c1)OCO2 | -5.35* | 2.0 | / | 5.4 | 12.8
CC(=O)n1c2c(c3ccccc31)OC(N)=C(C#N)C2c1ccc(C(C)C)cc1 (stereo not drawn) | 0.00932 | -2.0 | / | 17.7 | 33.9*
O=c1[nH]c2cc3c(cc2cc1CN(CCO)S(=O)(=O)c1ccccc1Cl)OCCO3 | 1.45 | 0.0 | / | 12.6 | 26.6
O=C(NC(=S)Nc1ccc(C(=O)N2CCOCC2)cc1)c1ccc([N+](=O)[O-])cc1 | 0.59 | -1.0 | / | 0.6 | -1.8
CCOC(=O)N1CCC(NC(=O)C2CCCN(S(C)(=O)=O)C2)CC1 (stereo not drawn) | -2.03 | 0.0 | -12.7 | 2.7 | 35.7*
COCc1cc(C)nc2sc3c(=O)n(Cc4ccco4)nnc3c12 | -0.406 | -4.0 | 3.7 | -4.0 | 2.2
Cc1ccc(Nc2cc(=O)oc3ccccc23)c(C)c1 | 0.572 | -12.0 | / | 18.3 | 43.9*
CCc1ccc(NC(=O)CCc2nc3cccnc3n2Cc2ccc(OC)cc2)cc1 | -6.91* | -14.0 | / | 9.0 | -4.3
Cc1cccc2c(SCC(=O)NCC3CCCO3)nc(-c3ccc(F)cc3)nc12 (stereo not drawn) | -0.707 | -6.0 | / | 4.8 | 12.1
COc1cccc(NC(=O)N2CCN(c3ccc(C(F)(F)F)cn3)CC2)c1 | / | -8.0 | 23.1 | -0.2 | 11.7
CCOC(=O)CN1CC23C=CC(O2)C(C(=O)Nc2ccc(F)c(C)c2)C3C1=O (stereo not drawn) | 0.416 | -13.0 | -20.0 | 7.0 | 36.4*
Cn1c(=O)c(C(=O)CSc2nnc(Nc3ccccc3)s2)c(N)n(Cc2ccccc2)c1=O | 0.404 | -16.0 | / | -0.2 | -4.4
O=C(c1cc(NC(=O)C23CC4CC(CC(C4)C2)C3)cc(NC(=O)C23CC4CC(CC(C4)C2)C3)c1)N1CCCCC1 | -8* | / | / | / | /
COc1ccc(S(=O)(=O)NCCSC(C)(C)C)cc1 | -0.206 | 13.0 | / | 2.8 | 4.2
CNC(=S)N1CCN(c2c(F)cc3c(=O)c(C(=O)O)cn(C4CC4)c3c2OC)CC1C (stereo not drawn) | 4.38* | 100.0* | / | 5.3 | 2.6
Cn1c(Cl)c(/C=N/OC(=O)c2ccc(Cl)cc2)c2ccccc21 | -0.178 | -8.0 | / | 21.8 | 0.2
COc1ccc(OC)c(C(c2nnnn2C2CCCC2)N2CCN(c3ccc(F)cc3)CC2)c1 (stereo not drawn) | -9.36* | -18.0 | 10.0 | -10.4 | 6.4
CC1CCN(C(=O)CSCC(=O)Nc2nc(-c3cccs3)cs2)CC1 | -5.69* | -12.0 | 43.7 | -0.6 | 64.6*
CN(C(=S)NC(=O)CCCOc1ccc(Cl)cc1Cl)c1ccccc1 | -3.66* | 1.0 | / | 0.3 | 7.5
SMILES | Cav32 inh | Ecoli WT expand | Ecoli tolC | PostGolgi yeast | PostGolgi ctrl
O=C(Nc1nnc(-c2ccccc2Cl)o1)c1cccnc1 | 0.451 | 7.0 | 70.2* | -5.7 | -8.8
C(=N\Nc1nc2ccccc2s1)/c1cccs1 | 0.12 | 1.0 | / | -6.8 | 31.2*
CCc1cc(C(=O)NNC(=S)Nc2ccccc2C)cs1 | -0.645 | / | / | / | /
COC(=O)Cn1nc(-c2ccccc2)c2ccccc21 | -0.326 | 6.0 | 22.4 | 7.1 | 31.4*
CCC(CC)C(=O)Nc1ccc(Sc2ccc([N+](=O)[O-])cc2)cc1 | -5.12* | 3.0 | / | 7.7 | -0.3
CCOC(=O)c1oc2ccccc2c1CN1CCN(c2ccccc2)CC1 | -4.77* | -2.0 | 19.3 | -0.5 | 10.4
Cn1nnnc1SCC(=O)Nc1ccccc1Cl | 0.119 | 0.0 | -4.6 | -2.3 | 4.2
Cc1cc(C)c2c(=O)[nH]c(SCC(=O)N3CCCCC3)nc2n1 | 0.0913 | 2.0 | -6.6 | -1.4 | -0.6
COCCn1c(Cc2ccccc2)nnc1SCC(=O)N(C)C | -0.429 | 0.0 | -19.0 | 17.9 | 3.1
CCC(c1nnnn1Cc1ccco1)N1CCN(C(=O)c2ccco2)CC1 (stereo not drawn) | 0.812 | 1.0 | -10.9 | -1.2 | 5.3
Cn1c(=O)c2c(nc(SCCN3CCOCC3)n2Cc2ccc(Cl)cc2)n(C)c1=O | / | / | 8.7 | / | /
